Source: PubChem BioAssay (The Scripps Research Institute Molecular Screening Center)
Compounds with a hit are over-represented: about 3.1% of the library has one in this group of screens.
OX1R antag-1: antagonists of human orexin 1 receptor (OX1R) | O43613 | OX1R-expressing cells, FRET antagonist read-out | inhibition, % at 6.6 µM | actives 1.8% (n = 330,000) | AID 485270; in the data active means inhibition mostly above about 38%, no sharp cut-off; inactive means mostly below about 40%;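 further: 0% = agonist challenge alone and 100% = reference antagonist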
GalR3 antagonist: blocks the human galanin receptor 3 | HEK293 GalR3-CNG cAMP membrane potential fluorescence; galR3 body fused to GalR1 C-terminus | inhibition, % at 3 µM | actives 0.44% (n = 360,000) | AID 651719;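 active means inhibition above the screen-wide average plus 3 SD, cut at about 13% in these data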;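 further: forskolin and galanin both at EC90 stimulate the cells; cAMP rise reported by CNG channel membrane potential dye signal; 0% = forskolin plus galanin with DMSO and 100% = forskolin alone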
Target sequence (O60755 1-299 limits assumed): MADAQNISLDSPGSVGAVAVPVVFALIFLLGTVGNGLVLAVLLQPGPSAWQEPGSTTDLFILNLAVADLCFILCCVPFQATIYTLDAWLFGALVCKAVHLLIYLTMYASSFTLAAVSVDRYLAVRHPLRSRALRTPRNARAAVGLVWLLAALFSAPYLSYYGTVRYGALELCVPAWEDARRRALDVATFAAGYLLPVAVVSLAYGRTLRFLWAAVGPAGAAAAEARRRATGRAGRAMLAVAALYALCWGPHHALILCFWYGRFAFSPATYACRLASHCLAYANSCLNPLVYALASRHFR
OX1R antag-2: blocks the human orexin 1 receptor; CHO/OX1R cells, Fluo-8 calcium fluorescence, orexin A; inhibition, % at 5 µM; actives 0.43% (n = 330,000); AID 434989;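 active means inhibition above its plate's threshold, mean inhibition of all tested compounds on the plate plus 3 SD, cut at about 37% in these data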;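 further: 0% = orexin A challenge wells and 100% = SB-334867-A antagonist wells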
CHO parental Ca: signal in parental CHO cells, OX1R antagonist counter-screen | actives 0.63% (n = 330,000) | parental CHO-K1, ATP-induced calcium, Fluo-8 fluorescence | AID 463079 | inhibition, % at 5.6 µM;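 active means inhibition above that plate's mean sample inhibition plus 3 SD, cut at about 26% in these data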;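 further: 0% = ATP-challenged DMSO wells and 100% = DMSO wells without ATP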
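Material: parental CHO cells / Compound: single nominal dose of 5.6 µM per compound / Signal: Fluo-8 fluorescence / Replicates: singlicate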
GPR7 antag: human neuropeptides B/W receptor 1 antagonism; P48145; GPR7-expressing cells, fluorescence antagonist assay; inhibition, % at 4.4 µM; actives 1.1% (n = 290,000); AID 1861; in the data active means inhibition above about 16%, passing the limit was not always enough;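 further: cells stimulated with the agonist NPW; 0% = agonist with vehicle and 100% = vehicle without agonist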
Target sequence (P48145 whole entry, looked up): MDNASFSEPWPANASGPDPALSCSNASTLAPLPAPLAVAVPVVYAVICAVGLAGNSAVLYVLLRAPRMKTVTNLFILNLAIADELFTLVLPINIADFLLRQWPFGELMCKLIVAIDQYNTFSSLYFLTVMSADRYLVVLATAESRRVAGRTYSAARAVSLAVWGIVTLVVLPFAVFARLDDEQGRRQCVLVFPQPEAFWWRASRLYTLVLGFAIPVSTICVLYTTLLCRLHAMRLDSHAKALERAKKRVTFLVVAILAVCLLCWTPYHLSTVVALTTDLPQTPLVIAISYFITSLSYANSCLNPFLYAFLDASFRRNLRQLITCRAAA
GPR7 antag cf: human GPR7 antagonism, confirmation assay; AID 1952; inhibition, % at 4.4 µM; actives 52% (n = 2,400); GPR7-expressing cells, calcium fluorescence antagonist mode; shares compounds with GPR7 antag; in the data active means inhibition above about 24%;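 further: stimulated with the GPR7 agonist NPW; 0% = agonist plus vehicle and 100% = vehicle alone without agonist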
MCHR1 antagonist: counter-screen for GPR7 antagonists: antagonists of human MCHR1; shares compounds with GPR7 antag; MCHR1-expressing cells, fluorescence antagonist assay; inhibition, % at 4.4 µM; actives 62% (n = 2,400); in the data active means inhibition above about 22%;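 further: 0% = vehicle with agonist and 100% = vehicle without agonist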
Starred values were filed as active, the others as inactive; nt = no result shown; ! = not confirmed by another sample.

SMILES | OX1R antag-1 | GalR3 antagonist | OX1R antag-2 | CHO parental Ca | GPR7 antag | GPR7 antag cf | MCHR1 antagonist
CCCCCCCOC(=O)C[N+](C)(C)CCOC1CC2CCC1(C)C2(C)C (stereo not drawn) | nt | -3 | nt | nt | 28* | 67* | 87*
Cc1ccc(NC(=O)Nc2ccc3c(c2)N(C)C(=O)CS3)cc1C | 14 | 2 | -5 | 22 | 10 | nt | nt
CCCCN(C)C(=O)c1nc2ccccn2c1CN1CCN(C/C=C/c2ccccc2)CC1 | 16 | -8 | -17 | -10 | 26* | 29* | 21
CCc1ccc(S(=O)(=O)/N=C2\C=C(NS(=O)(=O)c3ccccc3)C(=O)c3ccccc32)cc1 | nt | -10 | nt | nt | -8 | nt | nt
COc1ccccc1-c1ccc(SCc2cccc(F)c2)nn1 | 25 | -2 | -9 | -8 | 29* | 36* | 56*
CCc1ccc(NC(=O)C2(c3ccccc3)CC2(Cl)Cl)cc1 (stereo not drawn) | 13 | -8 | 52* | 14 | 29* | 65* | 76*
CC(NCc1cc(Br)ccc1OCC(N)=O)C12CC3CC(CC(C3)C1)C2 (stereo not drawn) | 3 | -10 | -49 | -27 | 27* | 28* | 35*
Cc1ccc(CNC(=O)c2ccc3c(c2)S(=O)(=O)c2ccccc2C3=O)o1 | 46 | -4 | -12 | -10 | nt | nt | nt
COc1ccc(CN2C(=O)c3ccccc3C2C(=O)NC2CCCCCC2)c(OC)c1 (stereo not drawn) | nt | -3 | nt | nt | 33* | 21 | 34*
Oc1ccc(Nc2nnc(-c3ccc(O)cc3)c3ccccc23)cc1 | 22 | -6 | 20 | -6 | 39* | 54* | 62*
CCc1ccc(Nc2n[n+](-c3ccccc3)c(-c3ccc(OCc4ccccc4)cc3)s2)cc1 | 14 | -2 | -8 | 3 | 68* | 53* | 59*
CCNC(=O)N(C)[C@H]1C[C@@H](c2ccccc2)N(C(C)=O)C[C@H]1CO | nt | 0 | nt | nt | nt | nt | nt
CCC(c1nnnn1Cc1ccco1)N1CCN(c2cc(Cl)ccc2C)CC1 (stereo not drawn) | 9 | -6 | -15 | 7 | 23* | 30* | 52*
COC(=O)c1ccc(CSc2nnc(Nc3cccc(OC)c3)s2)o1 | 33 | -2 | -11 | -5 | 46* | 1 | 48*
CN(CC(=O)Nc1cccc(C(F)(F)F)c1)Cc1ccccc1 | 39 | -11 | -13 | 0 | 26* | 24* | 35*
COc1ccc(-c2n[nH]c(=S)n2-c2cc(OC)ccc2OC)cc1 | 2 | -5 | -12 | -20 | -7 | nt | nt
CCOC(=O)C1(CCCc2ccccc2)CCN(C2CCSCC2)CC1 | nt | -7 | nt | nt | 43* | 50* | 33*
Cc1ccc(NC(=O)Nc2cnccn2)cc1 | 29 | -6 | -7 | -7 | -2 | nt | nt
Cc1cc(OC2CCCCC2)nc(NCc2ccccc2)n1 | 10 | 1 | -32 | -27 | 1 | nt | nt
O=C(COC(=O)/C=C/c1ccco1)NCc1ccccc1 | 13 | 1 | -9 | -4 | 27* | -7 | -2
Cc1cccc(Nc2nc(-c3cccs3)cs2)n1 | 55 | -4 | -16 | -46 | -13 | nt | nt
Cc1ccc(S(=O)(=O)NCc2ccc(/C=C(/C#N)C(=O)NCc3ccccc3)o2)cc1 | 12 | -2 | -13 | -31 | 24* | 50* | 58*
O=[N+]([O-])c1ccc(O)c(-c2cc(C(F)(F)F)nc(-c3ccccc3)n2)c1 | -26 | -2 | 21 | 74* | 44* | 72* | 60*
CCCCN(C)C(=O)c1nc2ccccn2c1CN1CCN(c2ncccn2)CC1 | 1 | -6 | -7 | -16 | -12 | nt | nt
Cc1c(C(=O)NCc2ccc([N+](=O)[O-])cc2)sc(=O)n1Cc1ccc(-c2ccccc2)cc1 | nt | -1 | nt | nt | nt | nt | nt
SMILES | OX1R antag-1 | GalR3 antagonist | OX1R antag-2 | CHO parental Ca | GPR7 antag | GPR7 antag cf | MCHR1 antagonist
Cc1ccc(S(=O)(=O)N(C)[C@H]2C[C@H]3c4[nH]c5c(-c6ccccc6)cccc5c4CCN3C(=O)[C@H]2[C@H](C)O)cc1 | nt | 0 | nt | nt | nt | nt | nt
CC(C)CN(C(=O)C1=COCCO1)c1c(N)n(Cc2ccccc2)c(=O)[nH]c1=O | nt | 4 | nt | nt | nt | nt | nt
OC(c1ccccc1)(c1ccccc1)C1CCN(CCCOc2cccc(C(F)(F)F)c2)CC1 | nt | -8 | nt | nt | nt | nt | nt
CCC1(C)CC2(CCCN(CCC(O)(c3ccccc3)c3ccccc3)C2)CCO1 (stereo not drawn) | 10 | -6 | -33 | -21 | 26* | 16 | 16
CC1(C(=O)NS(=O)(=O)c2ccccc2)CCN1C(=O)c1ccc(C2CCCCC2)cc1 (stereo not drawn) | nt | -3 | nt | nt | nt | nt | nt
Cn1c(=O)c([N+](=O)[O-])c(Cl)c2ccccc21 | nt | 10 | nt | nt | 26* | 51* | 76*
CCCCC(OC(=O)CN1C(=O)COc2ccccc21)C(=O)NC1CCCCC1 (stereo not drawn) | 22 | -7 | -32 | -10 | 31* | 38* | 24*
CC(=O)Nc1ccc(S(=O)(=O)N2CCc3cc4c(cc3C2)OCCCO4)cc1 | 24 | 3 | -3 | 21 | 29* | 15 | 37*
O=C(OCc1ccccc1)N1Cc2ccnnc2CC1c1ccccc1Br (stereo not drawn) | nt | -2 | nt | nt | nt | nt | nt
O=c1[nH]c(C2CCN(S(=O)(=O)c3ccccc3)CC2)nc2c1nnn2Cc1cccc(Cl)c1 | -1 | -8 | -15 | -10 | 25* | 8 | -8
COC(=O)[C@@H](Cc1c[nH]c2ccccc12)NCc1cccc(B(O)O)c1 | nt | -4 | nt | nt | nt | nt | nt
CCC(C)NCCOCCOc1ccc(Cl)c2ccccc12 (stereo not drawn) | 9 | -9 | 0 | -1 | 71* | 50* | 53*
Cc1ccc(C)c(OCCn2cc(C(=O)O)c3ccccc32)c1 | 22 | -9 | 7 | -7 | 95* | 6 | 6
S=C(Nc1ccccc1)Nc1ccc(OCc2ccc(Cl)cc2Cl)cc1 | 13 | 0 | -10 | -1 | -8 | nt | nt
COc1cc(OC)cc(C(=O)NNC(=O)C2CCC2)c1 | nt | -7 | nt | nt | nt | nt | nt
O=C(NCCN1CCOCC1)c1cc(Br)ccc1Cl | 3 | -2 | -1 | -3 | 29* | -12 | 12
CCSc1ncc(/C=N/Nc2ccc(Cl)cc2)n1C | 8 | -6 | -32 | -32 | 25* | 13 | 40*
CCCCC1Cc2[nH]c(=S)[nH]c(=O)c2C(c2ccc(F)cc2)O1 (stereo not drawn) | nt | -8 | nt | nt | nt | nt | nt
CCC(C)(C(=O)NC1CCCC1)N(Cc1ccco1)C(=O)c1ccccn1 (stereo not drawn) | 13 | -6 | -34 | -9 | 17 | nt | nt
